The source made the active and inactive calls. The calls are words filed in the database; no cut-off is given here.
Assays:
[1] = target: T1, Sphingosine kinase 1 (Homo sapiens, UniProt Q9NYA1); assay: Inhibition of human SphK1 expressed in baculovirus infected Sf9 insect cells using sphingosine and [gamma-(32)P]-ATP by scintillation proximity assay
How it was run: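 Ki calculated as Ki = [I]/(K′m/Km – 1), using a sphingosine Km of 10 μM for SphK1 and 5 μM for SphK2. Enzyme came from infected Sf9 cell extract (10,000×g supernatant, 2-3 μg protein).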

[2] = target: T2, Sphingosine kinase 2 (Homo sapiens) (UniProt Q9NRA0); assay: Inhibition of SphK2 in human U937 cells using FTY720 as substrate assessed as accumulation of FTY720 at 10 uM after 2 hrs by LC/MS analysis; assay type: cell-based; settings: U-937
T2 sequence (whole entry): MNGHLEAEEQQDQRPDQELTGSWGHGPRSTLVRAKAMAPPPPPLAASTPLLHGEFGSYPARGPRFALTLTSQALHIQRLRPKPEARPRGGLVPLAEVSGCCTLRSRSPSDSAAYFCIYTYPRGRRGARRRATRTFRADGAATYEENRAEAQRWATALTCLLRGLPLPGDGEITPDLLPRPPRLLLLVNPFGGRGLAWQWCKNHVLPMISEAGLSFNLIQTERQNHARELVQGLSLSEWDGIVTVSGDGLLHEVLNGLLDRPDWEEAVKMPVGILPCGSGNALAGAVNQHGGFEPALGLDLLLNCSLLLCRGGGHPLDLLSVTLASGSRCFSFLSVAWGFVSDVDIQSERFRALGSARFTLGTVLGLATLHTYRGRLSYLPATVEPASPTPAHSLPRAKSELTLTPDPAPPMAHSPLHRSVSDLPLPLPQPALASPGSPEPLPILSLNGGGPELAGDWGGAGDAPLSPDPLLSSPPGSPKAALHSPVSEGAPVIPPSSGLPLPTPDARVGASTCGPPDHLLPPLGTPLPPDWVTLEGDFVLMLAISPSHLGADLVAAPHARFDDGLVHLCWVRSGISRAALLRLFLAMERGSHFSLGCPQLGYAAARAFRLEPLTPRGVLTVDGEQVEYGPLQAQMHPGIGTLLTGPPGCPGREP
How it was run: (§1)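 Cultured U937 cells were given FTY720 plus 10 μM inhibitor for 2 h, then pelleted by centrifugation. FTY720 and FTY720-P in the cell pellet were measured by LC/MS (C18 reverse phase, water/methanol/formic acid gradient) and reported as moles per million cells. Values are means ± SD of three independent experiments, with significance by unpaired two-tailed t-test.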

[3] = target: T3, Sphingosine kinase 2 (Mus musculus, UniProt Q9JIA7); assay: Inhibition of mouse SphK2 expressed in baculovirus infected Sf9 insect cells using sphingosine and [gamma-(32)P]-ATP by scintillation proximity assay
T3 sequence (Q9JIA7 whole entry): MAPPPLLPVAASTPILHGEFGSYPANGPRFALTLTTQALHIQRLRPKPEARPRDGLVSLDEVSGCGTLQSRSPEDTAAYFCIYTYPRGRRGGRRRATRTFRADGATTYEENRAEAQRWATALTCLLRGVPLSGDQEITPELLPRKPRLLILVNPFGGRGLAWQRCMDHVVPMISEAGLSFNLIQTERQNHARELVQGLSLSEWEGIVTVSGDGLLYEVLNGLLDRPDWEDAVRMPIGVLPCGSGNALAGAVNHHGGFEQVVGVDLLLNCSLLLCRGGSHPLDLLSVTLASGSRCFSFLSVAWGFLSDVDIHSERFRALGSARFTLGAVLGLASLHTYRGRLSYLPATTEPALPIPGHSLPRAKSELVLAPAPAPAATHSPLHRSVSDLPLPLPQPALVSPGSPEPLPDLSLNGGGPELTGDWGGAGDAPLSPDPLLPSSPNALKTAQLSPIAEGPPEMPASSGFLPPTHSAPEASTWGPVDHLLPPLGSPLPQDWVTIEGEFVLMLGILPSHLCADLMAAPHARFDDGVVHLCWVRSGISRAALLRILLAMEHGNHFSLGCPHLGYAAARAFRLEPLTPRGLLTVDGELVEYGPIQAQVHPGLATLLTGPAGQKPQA

[4] = target: T4, Sphingosine kinase 2 (Mus musculus) (UniProt Q9JIA7); assay: Inhibition of mouse SphK2 expressed in baculovirus infected Sf9 insect cells assessed as remaining activity using sphingosine and [gamma-(32)P]-ATP at 100 uM by scintillation proximity counting
T4 sequence (whole entry): T3 sequence (Q9JIA7 whole entry)
How it was run: (§2)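 Enzyme source: supernatant (10,000×g) of homogenized Sf9 cells infected with recombinant virus for 72 h, 2-3 μg protein per reaction. Sphingosine substrate at 10 μM for SphK1 and 5 μM for SphK2. Initial screen used inhibitor at 100 μM, with some compounds at 10 μM. Read-out is percent of remaining kinase activity, averaged over three experiments.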

[5] = Selectivity ratio of Ki/Km for human SphK1 to Ki/Km for mouse SphK2
How it was run: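 Selectivity calculated as (Ki/Km)SphK1 divided by (Ki/Km)SphK2, with sphingosine Km taken as 10 μM for SphK1 and 5 μM for SphK2.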

[6] = target: T2, Sphingosine kinase 2 (Homo sapiens); assay: Inhibition of SphK2 in human U937 cells assessed as decrease in ERK phosphorylation after 16 hrs by Western blot analysis; assay type: cell-based; settings: U-937
How it was run: (§3)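 U937 cells were incubated with a range of inhibitor concentrations for 16 h, then washed with PBS and Dounce-lysed. Equal protein amounts were run on 10% SDS–PAGE and blotted to nitrocellulose. Blots were blocked in 5% milk/TBS-Tween, probed with antibodies to ERK, p-ERK, Akt, p-Akt and β-actin (1:1000, 1 h), then HRP anti-IgG (1:2000). PD098059 (10 μM) served as ERK-phosphorylation control.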

[7] = target: T2, Sphingosine kinase 2 (Homo sapiens); assay: Inhibition of SphK2 in human U937 cells using FTY720 as substrate assessed as decrease in phosphorylated FTY720 at 10 uM after 2 hrs by LC/MS analysis; assay type: cell-based; settings: U-937; how it was run: as §1
[8] = target: T1, Sphingosine kinase 1; assay: Inhibition of human SphK1 expressed in baculovirus infected Sf9 insect cells assessed as remaining activity using sphingosine and [gamma-(32)P]-ATP as substrate at 100 uM by scintillation proximity counting; how it was run: as §2
[9] = target: T2, Sphingosine kinase 2 (Homo sapiens); assay: Inhibition of SphK2 in human U937 cells assessed as change in S1P level by LC/MS analysis; assay type: cell-based; settings: U-937
How it was run: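 U937 cells were treated with inhibitor, and S1P levels were measured by LC/MS.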

[10] = target: T2, Sphingosine kinase 2 (Homo sapiens); assay: Inhibition of SphK2 in human U937 cells assessed as decrease in Akt phosphorylation after 16 hrs by Western blot analysis; assay type: cell-based; settings: U-937; how it was run: as §3

T1 sequence (Q9NYA1 whole entry): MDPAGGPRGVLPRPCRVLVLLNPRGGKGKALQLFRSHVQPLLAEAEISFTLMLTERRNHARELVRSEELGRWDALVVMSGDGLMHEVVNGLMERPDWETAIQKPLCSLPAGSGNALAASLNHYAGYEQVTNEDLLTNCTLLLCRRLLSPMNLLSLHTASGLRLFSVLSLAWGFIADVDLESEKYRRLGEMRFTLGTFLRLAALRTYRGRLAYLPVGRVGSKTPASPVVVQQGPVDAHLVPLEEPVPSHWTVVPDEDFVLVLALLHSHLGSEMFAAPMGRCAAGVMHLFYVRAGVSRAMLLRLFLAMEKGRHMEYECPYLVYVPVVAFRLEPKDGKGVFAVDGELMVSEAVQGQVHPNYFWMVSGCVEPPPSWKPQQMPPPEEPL

## CCCCCCCCc1ccc([C@H]2CC[C@H]([N+](C)(C)C)CC2)cc1
[1]
  Ki: 60 µM
[2]
  inhibition: Active
[3]
  Ki: 8 µM
[4]
  Activity: 4%
[5]
  Selectivity ratio: 3.75
[6]
  inhibition: Dose-dependent effect
[7]
  inhibition: Active
[8]
  Activity: 10.2%
[9]
  inhibition: inactive
[10]
  inhibition: Dose-dependent effect

## CCCCCCCCc1ccc([C@H]2CC[C@H]([N+](C)(C)CCC)CC2)cc1
[1]
  Ki: 47 µM
[2]
  inhibition: Active
[3]
  Ki: 8 µM
[4]
  Activity: 7.2%
[5]
  Selectivity ratio: 2.94
[6]
  inhibition: Dose-dependent effect
[7]
  inhibition: Active
[8]
  Activity: 5.3%
[9]
  inhibition: inactive
[10]
  inhibition: Dose-dependent effect

— ChEMBL document CHEMBL1926562, “Design, synthesis and biological activity of sphingosine kinase 2 selective inhibitors” (Bioorg Med Chem, 2012)
